Data taken from ChEMBL document CHEMBL1681705, “Optimisation of ITK inhibitors through successive iterative design cycles” (Bioorg Med Chem Lett, 2011).

How the values were obtained:
[1] = target: T1, Dual specificity mitogen-activated protein kinase kinase 7 (Homo sapiens) (UniProt O14733); assay: Inhibition of MKK7beta at 1 uM
T1 sequence (whole entry): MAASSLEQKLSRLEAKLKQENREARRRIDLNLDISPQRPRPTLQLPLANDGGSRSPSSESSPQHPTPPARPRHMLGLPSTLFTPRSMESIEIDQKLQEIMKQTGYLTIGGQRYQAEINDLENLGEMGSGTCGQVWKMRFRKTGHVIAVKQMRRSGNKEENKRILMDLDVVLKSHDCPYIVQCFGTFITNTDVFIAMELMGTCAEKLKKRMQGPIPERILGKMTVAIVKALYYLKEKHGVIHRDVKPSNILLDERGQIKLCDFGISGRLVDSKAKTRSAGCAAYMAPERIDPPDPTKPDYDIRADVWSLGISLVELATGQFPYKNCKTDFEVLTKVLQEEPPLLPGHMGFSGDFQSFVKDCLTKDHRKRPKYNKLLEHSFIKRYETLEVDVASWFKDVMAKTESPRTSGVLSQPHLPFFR
In short: (§1)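 Single-point screen within a 108-kinase selectivity panel. Each kinase was tested with inhibitor at 0.1 and 1.0 micromolar, and activity was recorded as percent inhibition.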

[2] = target: Ribosomal protein S6 kinase alpha-4 (Homo sapiens) (UniProt O75676); assay: Inhibition of MSK2 at 1 uM; in short: as §1
Sequence of Ribosomal protein S6 kinase alpha-4 (Homo sapiens) (O75676 whole entry, looked up): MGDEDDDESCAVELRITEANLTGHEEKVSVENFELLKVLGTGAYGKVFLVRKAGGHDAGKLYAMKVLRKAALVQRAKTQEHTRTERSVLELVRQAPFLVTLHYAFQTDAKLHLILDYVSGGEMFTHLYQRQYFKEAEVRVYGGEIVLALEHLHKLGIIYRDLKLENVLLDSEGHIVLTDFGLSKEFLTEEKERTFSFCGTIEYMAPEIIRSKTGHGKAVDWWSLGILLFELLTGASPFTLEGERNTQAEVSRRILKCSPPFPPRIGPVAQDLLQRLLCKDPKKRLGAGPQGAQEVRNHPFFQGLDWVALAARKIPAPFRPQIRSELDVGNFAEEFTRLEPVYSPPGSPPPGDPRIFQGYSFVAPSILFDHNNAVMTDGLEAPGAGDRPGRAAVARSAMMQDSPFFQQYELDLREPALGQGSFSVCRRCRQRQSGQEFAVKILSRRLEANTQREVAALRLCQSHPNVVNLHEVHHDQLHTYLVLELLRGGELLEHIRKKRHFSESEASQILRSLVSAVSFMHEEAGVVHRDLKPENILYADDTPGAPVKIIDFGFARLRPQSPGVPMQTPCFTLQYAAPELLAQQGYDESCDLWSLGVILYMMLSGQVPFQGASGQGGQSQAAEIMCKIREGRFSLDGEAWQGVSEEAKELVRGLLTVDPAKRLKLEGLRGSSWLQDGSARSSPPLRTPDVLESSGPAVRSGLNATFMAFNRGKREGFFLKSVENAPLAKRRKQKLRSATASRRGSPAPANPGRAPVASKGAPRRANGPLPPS

[3] = target: Mitogen-activated protein kinase 11 (Homo sapiens) (UniProt Q15759); assay: Inhibition of SAPK2b at 1 uM
[4] = target: Mitogen-activated protein kinase 9 (Homo sapiens) (UniProt P45984); assay: Inhibition of JNK2a2 at 1 uM; conditions: values are per cent of control
Sequence of Mitogen-activated protein kinase 9 (Homo sapiens) (P45984 whole entry, looked up): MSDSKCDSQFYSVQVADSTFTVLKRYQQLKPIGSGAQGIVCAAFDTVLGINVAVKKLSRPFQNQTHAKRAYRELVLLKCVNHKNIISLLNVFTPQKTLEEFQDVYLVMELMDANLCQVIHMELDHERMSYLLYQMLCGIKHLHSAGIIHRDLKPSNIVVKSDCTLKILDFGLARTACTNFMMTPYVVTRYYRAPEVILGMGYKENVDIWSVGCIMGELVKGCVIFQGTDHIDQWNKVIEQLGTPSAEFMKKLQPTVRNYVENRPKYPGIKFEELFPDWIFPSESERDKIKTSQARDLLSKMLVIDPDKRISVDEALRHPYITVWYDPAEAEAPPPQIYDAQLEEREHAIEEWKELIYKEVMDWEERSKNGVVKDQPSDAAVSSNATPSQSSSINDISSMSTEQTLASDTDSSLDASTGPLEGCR

[5] = target: Tyrosine-protein kinase ABL1 (Homo sapiens) (UniProt P00519); assay: Inhibition of Abl at 1 uM; values are per cent of control
Sequence of Tyrosine-protein kinase ABL1 (Homo sapiens) (P00519 whole entry): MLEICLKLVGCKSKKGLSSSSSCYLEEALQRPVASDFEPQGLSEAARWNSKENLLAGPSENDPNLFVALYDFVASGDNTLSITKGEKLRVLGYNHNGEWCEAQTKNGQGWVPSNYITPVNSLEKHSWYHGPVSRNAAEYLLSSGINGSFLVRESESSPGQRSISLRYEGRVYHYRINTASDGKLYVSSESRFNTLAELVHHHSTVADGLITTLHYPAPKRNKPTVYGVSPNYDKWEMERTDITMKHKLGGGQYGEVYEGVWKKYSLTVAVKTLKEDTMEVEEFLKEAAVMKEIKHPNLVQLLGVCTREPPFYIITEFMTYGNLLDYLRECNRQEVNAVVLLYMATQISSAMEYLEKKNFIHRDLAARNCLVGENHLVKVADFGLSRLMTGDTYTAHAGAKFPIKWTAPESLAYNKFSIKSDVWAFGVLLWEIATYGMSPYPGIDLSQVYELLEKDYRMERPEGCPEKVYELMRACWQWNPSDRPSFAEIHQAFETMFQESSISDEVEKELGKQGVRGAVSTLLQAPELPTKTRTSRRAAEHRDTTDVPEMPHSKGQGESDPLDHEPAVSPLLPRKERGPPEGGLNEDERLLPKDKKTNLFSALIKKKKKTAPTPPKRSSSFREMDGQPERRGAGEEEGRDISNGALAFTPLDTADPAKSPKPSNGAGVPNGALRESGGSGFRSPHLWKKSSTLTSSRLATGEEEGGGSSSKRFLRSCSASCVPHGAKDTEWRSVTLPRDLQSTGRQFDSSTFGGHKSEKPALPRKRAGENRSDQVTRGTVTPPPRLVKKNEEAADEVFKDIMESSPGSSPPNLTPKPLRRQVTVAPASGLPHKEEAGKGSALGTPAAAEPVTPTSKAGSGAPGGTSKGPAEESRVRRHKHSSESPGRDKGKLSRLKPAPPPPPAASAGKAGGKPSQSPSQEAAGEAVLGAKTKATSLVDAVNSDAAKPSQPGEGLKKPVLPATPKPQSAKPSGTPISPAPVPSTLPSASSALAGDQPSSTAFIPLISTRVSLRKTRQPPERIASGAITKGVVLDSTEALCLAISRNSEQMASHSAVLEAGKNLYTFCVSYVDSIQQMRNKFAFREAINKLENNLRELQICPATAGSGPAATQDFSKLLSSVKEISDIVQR

[6] = target: Tyrosine-protein kinase Lyn (Homo sapiens) (UniProt P07948); assay: Inhibition of Lyn at 0.1 uM; values are per cent of control
Sequence of Tyrosine-protein kinase Lyn (Homo sapiens) (P07948 2-512 limits assumed): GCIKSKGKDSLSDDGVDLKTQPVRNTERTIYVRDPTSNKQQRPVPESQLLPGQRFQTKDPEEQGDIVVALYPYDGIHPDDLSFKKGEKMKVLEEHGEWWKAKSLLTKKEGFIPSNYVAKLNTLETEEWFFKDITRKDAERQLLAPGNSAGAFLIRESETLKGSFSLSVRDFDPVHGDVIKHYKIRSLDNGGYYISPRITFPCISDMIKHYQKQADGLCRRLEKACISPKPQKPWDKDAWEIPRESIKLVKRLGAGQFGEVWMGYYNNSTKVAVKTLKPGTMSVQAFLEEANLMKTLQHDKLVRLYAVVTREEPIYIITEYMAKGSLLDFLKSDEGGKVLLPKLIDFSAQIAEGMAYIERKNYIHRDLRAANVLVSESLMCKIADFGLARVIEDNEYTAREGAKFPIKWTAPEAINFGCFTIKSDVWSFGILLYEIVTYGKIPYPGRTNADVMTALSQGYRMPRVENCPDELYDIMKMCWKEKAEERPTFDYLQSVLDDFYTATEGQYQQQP

[7] = target: RAF proto-oncogene serine/threonine-protein kinase (Homo sapiens) (UniProt P04049); assay: Inhibition of c-RAF at 1 uM; values are per cent of control
Sequence of RAF proto-oncogene serine/threonine-protein kinase (Homo sapiens) (P04049 whole entry): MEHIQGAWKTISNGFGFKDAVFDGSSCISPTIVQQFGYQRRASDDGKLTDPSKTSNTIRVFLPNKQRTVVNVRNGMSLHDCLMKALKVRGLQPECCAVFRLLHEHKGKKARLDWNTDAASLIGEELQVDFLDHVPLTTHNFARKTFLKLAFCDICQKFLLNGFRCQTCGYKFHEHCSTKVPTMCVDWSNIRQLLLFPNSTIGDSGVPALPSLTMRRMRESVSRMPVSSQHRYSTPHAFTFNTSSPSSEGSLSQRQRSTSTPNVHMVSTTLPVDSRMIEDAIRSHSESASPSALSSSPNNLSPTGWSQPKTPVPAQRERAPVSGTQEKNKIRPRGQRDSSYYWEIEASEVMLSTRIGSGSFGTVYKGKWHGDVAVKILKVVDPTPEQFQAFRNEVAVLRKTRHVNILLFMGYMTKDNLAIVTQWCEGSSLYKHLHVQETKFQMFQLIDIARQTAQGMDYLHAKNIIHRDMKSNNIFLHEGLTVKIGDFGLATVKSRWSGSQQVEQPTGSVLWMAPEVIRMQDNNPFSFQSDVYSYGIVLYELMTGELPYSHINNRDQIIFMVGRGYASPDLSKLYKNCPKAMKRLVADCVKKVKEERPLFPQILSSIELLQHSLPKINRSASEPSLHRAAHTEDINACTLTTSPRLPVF

[8] = target: T2, Ephrin type-A receptor 3 (Homo sapiens) (UniProt P29320); assay: Inhibition of EphA3 at 1 uM; values are per cent of control
T2 sequence (whole entry): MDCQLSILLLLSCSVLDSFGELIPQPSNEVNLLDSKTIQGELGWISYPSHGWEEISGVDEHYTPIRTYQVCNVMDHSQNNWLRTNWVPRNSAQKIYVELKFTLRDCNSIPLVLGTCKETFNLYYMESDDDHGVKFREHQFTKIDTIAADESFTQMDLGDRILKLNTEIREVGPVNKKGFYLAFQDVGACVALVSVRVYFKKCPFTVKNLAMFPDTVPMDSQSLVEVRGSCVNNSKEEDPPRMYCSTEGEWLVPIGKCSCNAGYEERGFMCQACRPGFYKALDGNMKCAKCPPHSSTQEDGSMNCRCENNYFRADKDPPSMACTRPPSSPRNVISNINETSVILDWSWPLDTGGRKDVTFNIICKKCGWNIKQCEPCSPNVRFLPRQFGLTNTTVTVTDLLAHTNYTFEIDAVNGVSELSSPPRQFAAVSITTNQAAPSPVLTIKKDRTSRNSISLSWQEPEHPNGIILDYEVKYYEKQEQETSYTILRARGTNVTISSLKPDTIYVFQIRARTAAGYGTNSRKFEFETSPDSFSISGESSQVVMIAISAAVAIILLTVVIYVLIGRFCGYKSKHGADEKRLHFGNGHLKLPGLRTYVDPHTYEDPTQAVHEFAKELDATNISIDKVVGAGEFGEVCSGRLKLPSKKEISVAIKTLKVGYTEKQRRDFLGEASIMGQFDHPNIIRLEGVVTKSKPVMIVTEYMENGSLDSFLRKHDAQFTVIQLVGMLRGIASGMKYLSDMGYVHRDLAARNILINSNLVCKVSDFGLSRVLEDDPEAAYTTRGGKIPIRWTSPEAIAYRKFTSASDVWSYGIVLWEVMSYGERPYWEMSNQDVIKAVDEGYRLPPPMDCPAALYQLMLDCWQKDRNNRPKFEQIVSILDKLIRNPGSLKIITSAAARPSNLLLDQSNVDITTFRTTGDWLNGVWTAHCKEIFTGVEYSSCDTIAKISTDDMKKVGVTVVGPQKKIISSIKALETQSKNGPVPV

[9] = target: Epidermal growth factor receptor (Homo sapiens) (UniProt P00533); assay: Inhibition of EGFR at 0.1 uM; values are per cent of control
Sequence of Epidermal growth factor receptor (Homo sapiens) (P00533 whole entry): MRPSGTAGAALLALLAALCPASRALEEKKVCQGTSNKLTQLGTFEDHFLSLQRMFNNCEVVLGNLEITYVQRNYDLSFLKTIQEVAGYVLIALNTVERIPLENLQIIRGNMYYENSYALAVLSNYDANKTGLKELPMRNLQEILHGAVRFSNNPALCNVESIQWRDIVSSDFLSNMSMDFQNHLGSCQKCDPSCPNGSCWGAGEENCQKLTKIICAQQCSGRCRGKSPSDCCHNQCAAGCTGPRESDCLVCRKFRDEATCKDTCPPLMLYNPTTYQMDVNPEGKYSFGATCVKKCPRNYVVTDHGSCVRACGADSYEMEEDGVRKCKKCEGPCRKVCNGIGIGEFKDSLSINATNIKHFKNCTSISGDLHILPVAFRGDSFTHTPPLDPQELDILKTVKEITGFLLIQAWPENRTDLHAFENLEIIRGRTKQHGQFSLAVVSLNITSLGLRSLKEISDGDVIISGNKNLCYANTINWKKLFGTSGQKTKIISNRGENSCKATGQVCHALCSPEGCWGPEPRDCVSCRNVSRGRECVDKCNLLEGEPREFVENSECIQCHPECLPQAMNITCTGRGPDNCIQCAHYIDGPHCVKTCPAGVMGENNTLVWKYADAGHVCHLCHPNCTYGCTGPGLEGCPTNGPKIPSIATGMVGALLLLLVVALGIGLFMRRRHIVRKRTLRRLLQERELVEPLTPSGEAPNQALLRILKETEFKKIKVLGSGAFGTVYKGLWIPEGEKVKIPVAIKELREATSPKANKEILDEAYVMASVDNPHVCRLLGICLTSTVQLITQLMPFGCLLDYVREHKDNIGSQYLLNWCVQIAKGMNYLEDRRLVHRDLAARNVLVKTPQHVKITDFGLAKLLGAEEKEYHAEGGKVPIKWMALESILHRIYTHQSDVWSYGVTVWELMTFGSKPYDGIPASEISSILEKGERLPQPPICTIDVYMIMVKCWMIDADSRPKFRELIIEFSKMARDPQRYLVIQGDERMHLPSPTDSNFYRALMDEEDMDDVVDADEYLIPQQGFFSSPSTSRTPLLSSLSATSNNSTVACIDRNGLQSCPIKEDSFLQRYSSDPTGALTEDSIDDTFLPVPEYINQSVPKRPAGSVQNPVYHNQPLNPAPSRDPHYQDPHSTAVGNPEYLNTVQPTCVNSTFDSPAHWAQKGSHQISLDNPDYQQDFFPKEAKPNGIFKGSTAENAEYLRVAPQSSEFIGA

[10] = target: BDNF/NT-3 growth factors receptor (Homo sapiens) (UniProt Q16620); assay: Inhibition of TrkB at 0.1 uM; values are per cent of control
[11] = target: Death-associated protein kinase 2 (Homo sapiens) (UniProt Q9UIK4); assay: Inhibition of DAPK2 at 0.1 uM; values are per cent of control
Sequence of Death-associated protein kinase 2 (Homo sapiens) (Q9UIK4 whole entry, looked up): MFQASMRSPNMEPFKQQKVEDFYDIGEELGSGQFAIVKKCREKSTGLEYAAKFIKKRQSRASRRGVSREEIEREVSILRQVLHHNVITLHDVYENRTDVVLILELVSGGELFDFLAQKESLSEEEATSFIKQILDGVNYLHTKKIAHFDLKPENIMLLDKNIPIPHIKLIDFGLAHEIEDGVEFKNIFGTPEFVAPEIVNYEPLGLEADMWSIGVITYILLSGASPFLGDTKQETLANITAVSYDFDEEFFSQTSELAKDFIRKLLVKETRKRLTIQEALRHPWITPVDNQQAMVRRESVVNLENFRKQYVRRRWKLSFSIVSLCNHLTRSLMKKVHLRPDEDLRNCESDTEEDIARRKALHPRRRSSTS

[12] = target: T3, Aurora kinase A (Homo sapiens) (UniProt O14965); assay: Inhibition of aurora-A at 1 uM; values are per cent of control
T3 sequence (whole entry): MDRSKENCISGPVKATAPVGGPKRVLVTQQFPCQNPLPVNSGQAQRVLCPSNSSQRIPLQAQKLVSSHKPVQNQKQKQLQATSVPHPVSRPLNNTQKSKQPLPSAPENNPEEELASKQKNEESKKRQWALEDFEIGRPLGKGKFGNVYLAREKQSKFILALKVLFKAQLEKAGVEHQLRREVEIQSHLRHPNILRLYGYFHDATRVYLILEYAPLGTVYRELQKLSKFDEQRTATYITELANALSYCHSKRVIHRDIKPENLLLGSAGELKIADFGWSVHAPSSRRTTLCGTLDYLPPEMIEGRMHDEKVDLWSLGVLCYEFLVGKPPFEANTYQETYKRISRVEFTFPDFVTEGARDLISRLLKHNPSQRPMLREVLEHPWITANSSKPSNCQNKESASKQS

inhibition [1] | inhibition [2] | inhibition [3] | residual activity [4] | residual activity [5] | residual activity [6] | residual activity [7] | residual activity [8] | residual activity [9] | residual activity [10] | residual activity [12] | Structure (SMILES) | residual activity [11]
52% | 2% | 91% | 87% | 0% | 1% | 90% | 29% | 94% | 2% | 0% | Cc1ccc2cc(-c3n[nH]c4ccc(NC5CCNC5)cc34)[nH]c2c1 (centres undefined) | 91%
95% | 91% | 86% | 88% | 0% | 15% | 90% | 14% | 28% | 1% | -7% | Cc1ccc2cc(-c3n[nH]c4ccc(NC5CCN(Cc6ccccc6)CC5)cc34)[nH]c2c1 | 106%
